Screening results as filed in PubChem BioAssay.
p-CIP stab down = compounds decreasing mouse p/CIP protein stability | Q05BA5 | F442A p/CIP-EGFP cells, EGFP fluorescence, 16 h | decrease of EGFP signal, % at 10 µM | 290,000 compounds, 0.01% hits;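 active = EGFP signal decrease of at least 30% at 10 µM or well 3 SD below plate mean, unless failing retest; inactive = the rest, including hits failing retest or dose response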
XBP1 UPR activ = adaptive UPR (XBP1) activation. activation, % at 20 µM. 330,000 compounds, 0.33% hits. CHO-XBP1 luciferase reporter, IRE1-XBP1 UPR activation, luminescence; percent of tunicamycin response, DMSO as zero. AID 463104;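 active = versus positive control, 20 µM dose yields 30% or more activation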;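 note: 100% = tunicamycin at 10 µg/mL and 0% = DMSO only wells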
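Material: CHO-XBP1 cells stably carrying IRE1-XBP1-driven luciferase reporter / Amount: 1000 cells per well / Compound: 20 µM, 1% DMSO / Times: 6 h treatment, 37 °C / Detection: luciferase luminescence / Measure: % activation of reporter signal versus tunicamycin and DMSO controls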
CHOP inhibitor = inhibitors of CHOP induction in ER stress response. CHO-K1 CHOP-promoter luciferase, tunicamycin-induced, 15-18 h. inhibition, % at 10 µM. 220,000 compounds, 3.8% hits. AID 2732;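 active = compounds that reduced the stress-induced luciferase reporter signal by more than about 70% of percent inhibition, limit read from the data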;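 note: 0% = tunicamycin plus vehicle and 100% = wells without tunicamycin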
B2AR ag = activates human beta-2 adrenergic receptor causing internalization. 340,000 compounds, 0.43% hits. response, % (no concentration beside the values). Am2.2-beta2AR cells, FAP receptor internalization, flow cytometry. AID 504454. P07550;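 active = response above a set limit, near 3 SD of response in nonfluorescent compounds, cut at about 42% in these data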
Dynein transport = blocks dynein driven cargo transport along microtubules. AID 1381. 220,000 compounds, 0.47% hits. z-score, hits read low. 3617.4 mouse cells, GR-EGFP nuclear translocation imaging; test concentration mostly 20 µM; stimulated with dexamethasone, 1 µM; stronger effect = lower value;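 active = plate z-score of nuclear minus cytoplasmic receptor signal below a set negative limit, without overly bright fluorescence or cell loss, cut at about -3.5 in these data, passing the limit was not always enough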;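 note: z-score of nuclear minus cytoplasmic ring GR-EGFP intensity difference per well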
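Buffer or medium: Induction medium lacking tetracycline, stripped serum | Also added: Dexamethasone agonist, 1.0 µM final, for 30 min | Timing: 48 h induction, 1 h compound, 30 min dex at 37 °C | Detection: Formaldehyde fixation, Hoechst nuclear stain, 10x automated fluorescence imaging | Measure: Nuclear versus cytoplasmic GR-EGFP signal, averaged per well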
CHOP UPR activ = activators of apoptotic arm of unfolded protein response (CHOP) | activation, % at 10 µM | 330,000 compounds, 0.34% hits | CHO-CHOP luciferase reporter, UPR activation, luminescence; percent of tunicamycin response over DMSO baseline;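 active = at 10 µM dose, activation of 40% or more, normalized to positive control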;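 note: 100% = tunicamycin at 10 µg/mL and 0% = DMSO alone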
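Test system: CHO-CHOP cells, stable luciferase reporter of PERK-eIF2a-CHOP signalling | Quantity: 500 CHO-CHOP cells per well | Buffer or medium: F12 plus 10% serum | Compound dosing: 10 µM single point, 0.5% DMSO | Schedule: 6 h compound treatment, 37 °C | Signal: Luciferase luminescence | Control set: Tunicamycin high control, DMSO low control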
* = called active by the depositor; x = not tested or not shown. This is one part of a sample in which hits are shown more often than they occur.

SMILES	p-CIP stab down	XBP1 UPR activ	CHOP inhibitor	B2AR ag	Dynein transport	CHOP UPR activ
CCN1C(=O)/C(=C2/Sc3ccc(OC)cc3N2C)SC1=Nc1ccc(OC)cc1	0	1	1	1	0.38	0
Cc1cccc(OCCCCc2c(C)n[nH]c2C)c1C	3	0	95*	3	-0.39	2
Oc1[nH]c2ccccc2c1N=NC(=S)NCC1CCCO1 (stereo unspecified)	-15	0	1	-13	0.65	2
C#CCSc1cc(C(F)(F)F)nc(-c2ccccn2)n1	11	-1	14	-16	-0.55	0
CC(NC(=O)CSc1nnc(-c2cccc(S(=O)(=O)N3CCCCC3)c2)o1)C12CC3CC(CC(C3)C1)C2 (stereo unspecified)	-3	-2	15	4	0.77	0
Oc1ccc(N=Nc2n[nH]c(-c3ccc(Cl)cc3)n2)cc1	-5	-4	75*	5	-0.81	5
Cc1cccn2c(=O)c3cc(C(=O)NC4CCCC4)c(=N)n(CCc4ccccc4)c3nc12	-8	2	x	79*	x	3
COc1ccc(N(CC(=O)NN=C2CCN(C)CC2)S(=O)(=O)c2ccc(NC(C)=O)cc2)cc1	-2	6	x	-3	x	0
COc1ccc2nc(NC(=O)CSc3nnnn3C3CCCCC3)sc2c1	-4	0	1	1	3.1	0
Nc1c(C(=O)NC2CCCC2)c2nc3ccccc3nc2n1/N=C/c1ccco1	1	7	21	-1	0.041	5
O=C(NCC(c1ccco1)N1CCc2ccccc2C1)C(=O)Nc1ccccc1F (stereo unspecified)	x	-2	x	-3	x	2
Cc1cc(/C=N/n2c(COc3ccccc3C)nc3ccccc3c2=O)c(O)c([N+](=O)[O-])c1	-34	4	53	-410	-0.62	1
Cc1ccc(NC(=O)C(C)Sc2nc(=O)cc(N)n2-c2ccccc2)cc1 (stereo unspecified)	-15	0	73*	-4	-0.11	-1
N#Cc1ccc(-c2ccc(F)cc2)nc1Oc1ccccc1	5	-2	8	-1	-1.3	5
CC(C)COc1ccc(C(=O)OC2CC(C)(C)OCC2CN(C)C)cc1 (stereo unspecified)	0	1	71*	12	-0.41	-1
CCOC(=O)N1CCN(c2nnc(-c3ccccc3)c3ccccc23)CC1	-13	1	x	-10	x	0
COc1cc2cc3c(N)c(C(=O)NCc4ccco4)sc3nc2cc1OC	-12	3	-4	6	-0.53	2
Cc1ccc(O)c(C2=Nc3ccccc3N=C(c3ccco3)C2)c1	-10	0	87*	-3	-0.73	-1
Cc1ccc(-c2nnc(N3CCN(C(=O)CN4CCOCC4)CC3)c3ccccc23)cc1	-4	1	43	21	0.081	0
Cc1ccc(C)n1-c1ccccc1N	-14	-9	44	x	-0.38	-6
CCCCNC(=O)CCn1c(=O)c2ccccc2n(Cc2ccccc2C)c1=O	3	0	6	-3	-1.2	2
Cc1cc(C)nc(SCc2nnc(SCC(=O)Nc3ccccc3C)n2Cc2ccco2)n1	-8	-3	34	2	-1.1	2
CCc1cc2c(COC(=O)c3c(C)noc3C)cc(=O)oc2cc1O	3	3	95*	2	-0.34	2
O=[N+]([O-])c1cccc(-c2nc(NCc3ccccc3)c3ccccc3n2)c1	2	0	41	-4	-0.56	1
CCOC(=O)CNc1nc(Cl)nc(Nc2ccc(C)cc2)n1	-13	-1	70*	7	1.8	1
SMILES	p-CIP stab down	XBP1 UPR activ	CHOP inhibitor	B2AR ag	Dynein transport	CHOP UPR activ
CC(=O)/C(N=Nc1nc2c([nH]1)c(=O)n(C)c(=O)n2C)=C(\C)O	-5	1	-1	-2	-0.28	0
O=C1N(c2ccccc2)C[C@@H]2C[C@@H](c3cc4ccccc4o3)N3CCC[C@@]123	-21	-3	103*	0	-0.5	-5
COc1ccccc1OC(=O)c1cc2ccccc2oc1=O	-14	-1	x	-14	x	2
C=CCn1c(-c2ccccc2)ccc(C#N)c1=O	-11	-4	91*	5	-0.12	0
O=C(N/N=C/c1cc(Br)ccc1O)C(=O)Nc1ccccc1OC(F)(F)C(F)F	-6	x	77*	3	-0.093	x
O=C(O)CCSc1ccccn1	-7	-3	10	5	-0.42	1
Cc1ccc(NC(=S)N2CCC(NC(=O)c3ccc(F)cc3)CC2)cc1	-6	-2	x	8	x	1
COc1ccc(-c2nc(-c3ccc(NC(=O)c4ccncc4)cc3)no2)cc1OC	-15	-3	72*	26	1.2	1
Cc1cc(C=C2C(=O)c3ccccc3C2=O)c(C)n1-c1ccccc1	-14	-4	84*	-7	0.12	-8
Cc1cc2ccccc2c(=O)n1CC(=O)NCC(=O)N1CCN(c2ccccc2F)CC1	-2	1	39	-6	1.5	-1
NC(=S)N=Nc1c(O)n(Cc2ccc(Br)cc2)c2ccccc12	-12	2	-23	-7	2.6	-1
CC(C)(C)CC(C)(C)NC(=O)Nc1cccc([N+](=O)[O-])c1	-4	2	80*	-1	-0.085	-2
O=c1c(Cc2ccc(F)cc2)c(O)ccn1Cc1ccc(Cl)cc1Cl	-8	-3	83*	0	-0.53	0
COc1cccc(-c2cc(C(=O)N3CCCc4ccccc43)no2)c1	-1	2	73*	-3	-1.1	4
Cc1ccc(N2CCN(C(=O)CNS(=O)(=O)c3ccc(Br)s3)CC2C)cc1 (stereo unspecified)	-5	-4	72*	2	-0.61	-1
O=C(CSc1nnc(Cc2cccs2)n1Cc1ccco1)Nc1cc(Cl)cc(Cl)c1	1	-1	82*	-4	-1	-1
COc1ccc(CCNC(=O)CN2CCN(c3ccccc3Cl)CC2)cc1	-10	-3	19	-14	0.22	6
COC(=O)c1ccc(CNC(=O)COC(=O)c2cc(Cl)nc(Cl)c2)cc1	-4	-3	25	3	-0.22	-3
NC(=O)CSc1nc2ccccc2c(=O)n1-c1ccccc1	-3	2	x	-8	x	0
COc1ccc(-c2cc(C(=O)N3CCCc4ccccc43)no2)cc1	-26	3	48	-9	0.11	1
